Calls of active or inactive are those of the source. The calls are words filed in the database; no cut-off is given here.
Assays:
[1] = Metabolic stability in human serum assessed as full length product remaining after 10 mins by HPLC; format: ADME, cell-free; conditions: read-out: Stability
Outline: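 About 0.5 A260 units compound in 1% human serum in PBS, 37 °C; aliquot taken at 10 min, analysed by anion-exchange HPLC for percent intact full-length product.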

Splenocyte [2] = test: Immunomodulatory activity in C57BL/6 mouse splenocytes bearing TLR7 receptor assessed as IL6 release at 100 ug/ml after 24 hrs by ELISA; format: functional, cell-based
Outline: (§1)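 C57BL/6 splenocytes in RPMI 1640 with 10% FBS, penicillin/streptomycin, 2 mM L-glutamine, plated at 5 × 10^6 cells/mL; compounds in PBS added, 37 °C for 24 h. Supernatant IL-12 and IL-6 by ELISA; representative of three independent experiments.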

Splenocyte [3] = test: Immunomodulatory activity in C57BL/6 mouse splenocytes bearing TLR7 receptor assessed as IL12 release at 100 ug/ml after 24 hrs by ELISA; format: functional, cell-based; outline: as §1
[4] = target: T1, Toll-like receptor 8 (Homo sapiens) (UniProt Q9NR97); test: Activation of human TLR8 expressed in HEK293XL assessed as fold induction of NF-kappaB activity at 50 ug/ml after 18 hrs by reporter gene assay relative to control
T1 sequence (whole entry): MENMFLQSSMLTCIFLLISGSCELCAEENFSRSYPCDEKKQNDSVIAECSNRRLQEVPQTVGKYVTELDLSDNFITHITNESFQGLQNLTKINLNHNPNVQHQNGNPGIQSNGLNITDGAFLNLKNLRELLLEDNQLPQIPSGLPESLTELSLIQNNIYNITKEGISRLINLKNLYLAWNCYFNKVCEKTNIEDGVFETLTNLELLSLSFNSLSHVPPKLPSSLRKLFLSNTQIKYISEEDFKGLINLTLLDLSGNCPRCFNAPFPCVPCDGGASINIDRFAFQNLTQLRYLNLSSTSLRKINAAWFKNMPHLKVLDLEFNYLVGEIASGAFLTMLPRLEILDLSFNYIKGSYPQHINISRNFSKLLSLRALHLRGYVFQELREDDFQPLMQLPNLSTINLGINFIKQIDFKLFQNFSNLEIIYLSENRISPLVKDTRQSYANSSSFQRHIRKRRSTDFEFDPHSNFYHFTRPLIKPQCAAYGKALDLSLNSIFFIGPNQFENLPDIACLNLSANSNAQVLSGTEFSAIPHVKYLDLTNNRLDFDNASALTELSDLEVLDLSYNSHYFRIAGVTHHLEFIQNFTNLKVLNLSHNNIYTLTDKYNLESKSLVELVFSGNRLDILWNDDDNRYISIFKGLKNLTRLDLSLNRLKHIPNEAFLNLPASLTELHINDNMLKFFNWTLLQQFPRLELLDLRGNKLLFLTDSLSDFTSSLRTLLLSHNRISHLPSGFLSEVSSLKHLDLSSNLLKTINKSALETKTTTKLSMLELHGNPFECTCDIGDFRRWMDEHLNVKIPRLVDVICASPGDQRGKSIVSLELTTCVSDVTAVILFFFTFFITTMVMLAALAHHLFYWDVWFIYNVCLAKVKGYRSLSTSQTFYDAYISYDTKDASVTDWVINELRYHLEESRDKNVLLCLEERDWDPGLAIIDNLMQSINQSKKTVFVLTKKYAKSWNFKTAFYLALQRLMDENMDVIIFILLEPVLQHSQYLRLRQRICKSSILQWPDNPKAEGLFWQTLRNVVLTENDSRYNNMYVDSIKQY
Outline: (§2)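 HEK293 cells stably expressing human TLR7 or TLR8, transiently transfected with SEAP reporter plasmid; medium replaced, SIMRA compounds added, 18 h incubation. Supernatant SEAP measured by QuantiBlue; expressed as fold increase in NF-κB activity over PBS control. Tabulated data at 50 μg/mL, representative of three independent experiments.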

Homo sapiens = species: Homo sapiens; test: Ratio of human TLR7 activity to human TLR8 activity
Outline: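 TLR7/TLR8 ratio computed from fold NF-κB (SEAP reporter) activation in HEK293 cells stably expressing human TLR7 versus TLR8, compounds at 50 μg/mL, 18 h exposure; representative of three independent experiments.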

PBMC = test: Immunomodulatory activity in human PBMC assessed as induction of TNFalpha at 100 ug/ml after 24 hrs; format: functional, cell-based
Outline: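 Human PBMCs plated at 5 × 10^6 cells/mL; compounds dissolved in PBS added at various concentrations, 37 °C for 24 h. Supernatant cytokines/chemokines quantified with human Luminex multiplex kit.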

[5] = target: T2, Toll-like receptor 7 (Homo sapiens) (UniProt Q9NYK1); test: Activation of human TLR7 expressed in HEK293XL assessed as fold induction of NF-kappaB activity at 50 ug/ml after 18 hrs by reporter gene assay relative to control; outline: as §2
T2 sequence (whole entry): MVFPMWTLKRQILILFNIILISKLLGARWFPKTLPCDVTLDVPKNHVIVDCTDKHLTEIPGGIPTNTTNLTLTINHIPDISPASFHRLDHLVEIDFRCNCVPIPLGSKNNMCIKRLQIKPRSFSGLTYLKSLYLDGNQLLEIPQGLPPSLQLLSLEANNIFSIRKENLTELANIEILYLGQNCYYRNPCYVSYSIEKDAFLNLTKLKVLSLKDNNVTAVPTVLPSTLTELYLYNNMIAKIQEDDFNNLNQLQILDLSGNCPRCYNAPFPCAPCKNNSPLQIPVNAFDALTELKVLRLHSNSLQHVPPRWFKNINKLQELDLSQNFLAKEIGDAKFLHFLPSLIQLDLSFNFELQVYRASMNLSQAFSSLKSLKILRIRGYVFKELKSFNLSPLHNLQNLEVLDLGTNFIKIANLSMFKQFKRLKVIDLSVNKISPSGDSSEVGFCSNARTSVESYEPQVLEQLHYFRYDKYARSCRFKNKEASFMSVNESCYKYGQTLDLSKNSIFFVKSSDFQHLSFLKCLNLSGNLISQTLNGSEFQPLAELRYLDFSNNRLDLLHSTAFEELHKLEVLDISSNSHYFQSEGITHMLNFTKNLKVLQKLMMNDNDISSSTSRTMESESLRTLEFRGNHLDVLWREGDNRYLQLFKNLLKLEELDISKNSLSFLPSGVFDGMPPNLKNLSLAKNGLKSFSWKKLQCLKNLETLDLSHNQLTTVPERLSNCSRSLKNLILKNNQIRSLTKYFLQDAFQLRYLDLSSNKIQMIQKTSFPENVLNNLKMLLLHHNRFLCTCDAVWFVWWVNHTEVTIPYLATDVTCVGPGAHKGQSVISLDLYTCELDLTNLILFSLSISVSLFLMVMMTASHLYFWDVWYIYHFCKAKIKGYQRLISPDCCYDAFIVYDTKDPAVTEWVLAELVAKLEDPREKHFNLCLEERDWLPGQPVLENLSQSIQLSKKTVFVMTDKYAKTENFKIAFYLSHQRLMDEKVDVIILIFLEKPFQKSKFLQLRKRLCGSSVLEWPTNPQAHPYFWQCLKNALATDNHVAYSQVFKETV

remaining at 10 min [1] | Activity (Splenocyte [2]) | Activity (Splenocyte [3]) | fold change (FC) [4] | Ratio (Homo sapiens) | fold change (FC) [5] | SMILES | Activity (PBMC)
84% | Active | Active | 0.4 | 46 | 18.4 | Nc1ccn([C@@H]2O[C@H](COP(=O)(S)O[C@H]3[C@@H](O)[C@H](n4cnc5c(N)ncnc54)O[C@@H]3COP(=O)(S)O[C@H]3[C@@H](O)[C@H](n4cnc5c(N)ncnc54)O[C@@H]3CO)[C@@H](OP(=O)(S)OC[C@H]3O[C@@H](n4ccc(=O)[nH]c4=O)[C@H](O)[C@@H]3OP(=O)(S)OC[C@H]3O[C@@H](n4ccc5c(=O)[nH]c(N)nc54)[C@H](O)[C@@H]3OP(=O)(S)OC[C@H]3O[C@@H](n4cnc5c(N)ncnc54)[C@H](O)[C@@H]3OP(=O)(S)OC[C@H]3O[C@@H](n4ccc(N)nc4=O)[C@H](O)[C@@H]3OP(=O)(S)OC[C@H]3O[C@@H](n4ccc5c(=O)[nH]c(N)nc54)[C@H](O)[C@@H]3OP(=O)(S)OC[C@H]3O[C@@H](n4ccc(N)nc4=O)[C@H](O)[C@@H]3OP(=O)(S)OC[C@H]3O[C@@H](n4ccc(=O)[nH]c4=O)[C@H](O)[C@@H]3OP(=O)(S)OC[C@H]3O[C@@H](n4ccc5c(=O)[nH]c(N)nc54)[C@H](O)[C@@H]3OP(=O)(S)OCC(O)COP(=O)(S)O[C@H]3[C@@H](O)[C@H](n4ccc5c(=O)[nH]c(N)nc54)O[C@@H]3COP(=O)(S)O[C@H]3[C@@H](O)[C@H](n4ccc(=O)[nH]c4=O)O[C@@H]3COP(=O)(S)O[C@H]3[C@@H](O)[C@H](n4ccc(N)nc4=O)O[C@@H]3COP(=O)(S)O[C@H]3[C@@H](O)[C@H](n4ccc5c(=O)[nH]c(N)nc54)O[C@@H]3COP(=O)(S)O[C@H]3[C@@H](O)[C@H](n4ccc(N)nc4=O)O[C@@H]3COP(=O)(S)O[C@H]3[C@@H](O)[C@H](n4cnc5c(N)ncnc54)O[C@@H]3COP(=O)(S)O[C@H]3[C@@H](O)[C@H](n4ccc5c(=O)[nH]c(N)nc54)O[C@@H]3COP(=O)(S)O[C@H]3[C@@H](O)[C@H](n4ccc(=O)[nH]c4=O)O[C@@H]3COP(=O)(S)O[C@H]3[C@@H](O)[C@H](n4ccc(N)nc4=O)O[C@@H]3COP(=O)(S)O[C@H]3[C@@H](O)[C@H](n4cnc5c(N)ncnc54)O[C@@H]3COP(=O)(S)O[C@H]3[C@@H](O)[C@H](n4cnc5c(N)ncnc54)O[C@@H]3CO)[C@H]2O)c(=O)n1 (stereo partly drawn) | 0 pg/mL
 | Active | Active | 4.7 | 3.4 | 16.1 | Nc1ccn([C@@H]2O[C@H](COP(O)(=S)O[C@H]3[C@@H](O)[C@H](n4ccc(=O)[nH]c4=O)O[C@@H]3COP(O)(=S)O[C@H]3[C@@H](O)[C@H](n4ccc(=O)[nH]c4=O)O[C@@H]3COP(O)(=S)O[C@H]3[C@@H](O)[C@H](n4ccc(N)nc4=O)O[C@@H]3COP(O)(=S)O[C@H]3[C@@H](O)[C@H](n4ccc5c(=O)[nH]c(N)nc54)O[C@@H]3COP(O)(=S)O[C@H]3[C@@H](O)[C@H](n4ccc(=O)[nH]c4=O)O[C@@H]3COP(O)(=S)O[C@H]3[C@@H](O)[C@H](n4ccc(N)nc4=O)O[C@@H]3COP(O)(=S)O[C@H]3[C@@H](O)[C@H](n4ccc5c(=O)[nH]c(N)nc54)O[C@@H]3COP(O)(=S)O[C@H]3[C@@H](O)[C@H](n4ccc(=O)[nH]c4=O)O[C@@H]3CO)[C@@H](OP(O)(=S)OC[C@H]3O[C@@H](n4ccc(=O)[nH]c4=O)[C@H](O)[C@@H]3OP(O)(=S)OC[C@H]3O[C@@H](n4ccc5c(=O)[nH]c(N)nc54)[C@H](O)[C@@H]3OP(O)(=S)OCC(O)COP(O)(=S)O[C@H]3[C@@H](O)[C@H](n4ccc5c(=O)[nH]c(N)nc54)O[C@@H]3COP(O)(=S)O[C@H]3[C@@H](O)[C@H](n4ccc(=O)[nH]c4=O)O[C@@H]3COP(O)(=S)O[C@H]3[C@@H](O)[C@H](n4ccc(N)nc4=O)O[C@@H]3COP(O)(=S)O[C@H]3[C@@H](O)[C@H](n4ccc(=O)[nH]c4=O)O[C@@H]3COP(O)(=S)O[C@H]3[C@@H](O)[C@H](n4ccc(=O)[nH]c4=O)O[C@@H]3COP(O)(=S)O[C@H]3[C@@H](O)[C@H](n4ccc(N)nc4=O)O[C@@H]3COP(O)(=S)O[C@H]3[C@@H](O)[C@H](n4ccc5c(=O)[nH]c(N)nc54)O[C@@H]3COP(O)(=S)O[C@H]3[C@@H](O)[C@H](n4ccc(=O)[nH]c4=O)O[C@@H]3COP(O)(=S)O[C@H]3[C@@H](O)[C@H](n4ccc(N)nc4=O)O[C@@H]3COP(O)(=S)O[C@H]3[C@@H](O)[C@H](n4ccc5c(=O)[nH]c(N)nc54)O[C@@H]3COP(O)(=S)O[C@H]3[C@@H](O)[C@H](n4ccc(=O)[nH]c4=O)O[C@@H]3CO)[C@H]2O)c(=O)n1 (stereo partly drawn) | 385 pg/mL

— ChEMBL document CHEMBL1154352, “Toll-like receptor 7 selective synthetic oligoribonucleotide agonists: synthesis and structure-activity relationship studies” (J Med Chem, 2009)
